Assay results reported in ChEMBL document CHEMBL4392862, “Antioxidant, anti-tyrosinase and anti-melanogenic effects of (E)-2,3-diphenylacrylic acid derivatives” (Bioorg Med Chem, 2019).

Tested on: B16-F10
Experiment: Cytotoxicity against mouse B16F10 cells assessed as reduction in cell viability at 5 to 10 uM incubated for 24 hrs by WST8 assay
Format: cell-based
Conditions: b16-f10, 24 h
Method in brief: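 B16F10 cells seeded at 5x10^4 per well in DMEM with 10% FBS and penicillin/streptomycin, 37 °C, 5% CO2, and grown 24 h. Exposed to 0, 5, 10 or 25 µM for 24 h. WST-8 reagent added for 1 h, OD read at 450 nm. Viability expressed as % of untreated cells. Three repeats.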

Compound	Activity
O=C(O)/C(=C/c1ccc(O)cc1O)c1ccccc1	Non-Toxic

Target: T1, Tyrosinase (Mus musculus) (UniProt P11344)
T1 sequence (whole entry): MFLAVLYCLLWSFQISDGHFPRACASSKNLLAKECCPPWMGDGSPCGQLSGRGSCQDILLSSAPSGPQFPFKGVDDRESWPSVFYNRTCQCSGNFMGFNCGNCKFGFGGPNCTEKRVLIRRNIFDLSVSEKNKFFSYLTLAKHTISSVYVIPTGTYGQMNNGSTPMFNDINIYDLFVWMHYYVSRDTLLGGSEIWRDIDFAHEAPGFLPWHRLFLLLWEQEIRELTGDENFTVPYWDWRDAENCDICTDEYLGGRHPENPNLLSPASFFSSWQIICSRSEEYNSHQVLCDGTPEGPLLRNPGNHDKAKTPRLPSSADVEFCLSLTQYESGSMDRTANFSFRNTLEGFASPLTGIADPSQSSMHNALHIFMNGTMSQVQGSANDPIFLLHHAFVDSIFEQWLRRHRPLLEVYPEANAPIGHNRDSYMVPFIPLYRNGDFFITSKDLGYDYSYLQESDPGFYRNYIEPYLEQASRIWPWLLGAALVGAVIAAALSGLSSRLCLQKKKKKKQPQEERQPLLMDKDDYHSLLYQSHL
Experiment: Inhibition of tyrosinase in alpha-MSH-stimulated mouse B16F10 cells incubated for 24 hrs relative to untreated control
Conditions: not given
Method in brief: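 B16F10 cells seeded at 5x10^4 per well and grown 24 h at 37 °C, 5% CO2. […] Cells PBS-washed, lysed in PMSF/Triton X-100 buffer, frozen at −80 °C, spun 12,000 rpm 4 °C. Supernatant incubated with L-dopa 30 min at 37 °C, OD read at 500 nm. Triplicate.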

Compound	inhibition
O=C(O)/C(=C/c1ccc(O)cc1O)c1ccccc1	Dose-dependent effect

Tested on: not listed separately
Experiment: Antioxidant activity assessed as DPPH radical scavenging activity at 1 mM after 30 mins under dark condition relative to untreated control
Format: functional
Conditions: not given
Method in brief: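 Test compounds dissolved in DMSO, mixed 1:9 (v/v) with 0.2 mM DPPH in methanol to a tested level of 1 mM. Incubated 30 min in the dark. Absorbance read at 517 nm. Scavenging % = (Ac−As)×100/Ac against untreated control. L-ascorbic acid used as positive control. Triplicate.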

Compound	inhibition [%]
CCOc1cc(/C=C(/C(=O)O)c2ccccc2)ccc1O	43.6
O=C(O)/C(=C\c1cc(Br)c(O)c(Br)c1)c1ccccc1	11.6
O=C(O)/C(=C/c1ccc(O)cc1)c1ccccc1	6.04
O=C(O)/C(=C/c1ccc(O)c(O)c1)c1ccccc1	83.7
COc1ccc(/C=C(/C(=O)O)c2ccccc2)cc1	5.68
O=C(O)/C(=C/c1cc(Br)c(O)c(Br)c1)c1ccccc1	23.9
O=C(O)/C(=C/c1ccccc1O)c1ccccc1	4.43
Cc1cc(/C=C(/C(=O)O)c2ccccc2)ccc1O	78.1
O=C(O)/C(=C/c1ccc(O)c(Br)c1)c1ccccc1	19.4
O=C(O)/C(=C/c1ccc(O)cc1O)c1ccccc1	52.1
COc1cc(/C=C(/C(=O)O)c2ccccc2)cc(OC)c1O	85
O=C1O[C@H]([C@@H](O)CO)C(O)=C1O	84.6
COc1cc(/C=C(/C(=O)O)c2ccccc2)ccc1O	81.6
O=C(O)/C(=C/c1cccc(O)c1)c1ccccc1	12.4
COc1ccc(/C=C(/C(=O)O)c2ccccc2)cc1O	24
COc1ccc(/C=C(/C(=O)O)c2ccccc2)cc1OC	10.2

Target: T1, Tyrosinase (Mus musculus)
Conditions: 400 uM

Compound	inhibition [%]
OC[C@H]1O[C@@H](Oc2ccc(O)cc2)[C@H](O)[C@@H](O)[C@@H]1O	42.6
